ChEMBL document CHEMBL4382192, “Discovery of a potent dual ALK and EGFR T790M inhibitor” (Eur J Med Chem, 2017)

Experiments:
[1] = target: Dual specificity testis-specific protein kinase 1 (Homo sapiens) (UniProt Q15569); assay: Binding affinity to wild-type human full length TESK1 (R37 to S626 residues) expressed in bacterial expression system assessed as residual binding level at 1 uM by Kinomescan method relative to control
[2] = target: Mitogen-activated protein kinase 15 (Homo sapiens) (UniProt Q8TD08); assay: Binding affinity to wild-type human partial length ERK8 (M1 to P437 residues) expressed in bacterial expression system assessed as residual binding level at 1 uM by Kinomescan method relative to control
[3] = target: Serine/threonine-protein kinase WNK4 (Homo sapiens) (UniProt Q96J92); assay: Binding affinity to wild-type human partial length WNK4 (A31 to D461 residues) expressed in mammalian expression system assessed as residual binding level at 1 uM by Kinomescan method relative to control
Sequence of Serine/threonine-protein kinase WNK4 (Homo sapiens) (Q96J92 whole entry, the tested form may be a part): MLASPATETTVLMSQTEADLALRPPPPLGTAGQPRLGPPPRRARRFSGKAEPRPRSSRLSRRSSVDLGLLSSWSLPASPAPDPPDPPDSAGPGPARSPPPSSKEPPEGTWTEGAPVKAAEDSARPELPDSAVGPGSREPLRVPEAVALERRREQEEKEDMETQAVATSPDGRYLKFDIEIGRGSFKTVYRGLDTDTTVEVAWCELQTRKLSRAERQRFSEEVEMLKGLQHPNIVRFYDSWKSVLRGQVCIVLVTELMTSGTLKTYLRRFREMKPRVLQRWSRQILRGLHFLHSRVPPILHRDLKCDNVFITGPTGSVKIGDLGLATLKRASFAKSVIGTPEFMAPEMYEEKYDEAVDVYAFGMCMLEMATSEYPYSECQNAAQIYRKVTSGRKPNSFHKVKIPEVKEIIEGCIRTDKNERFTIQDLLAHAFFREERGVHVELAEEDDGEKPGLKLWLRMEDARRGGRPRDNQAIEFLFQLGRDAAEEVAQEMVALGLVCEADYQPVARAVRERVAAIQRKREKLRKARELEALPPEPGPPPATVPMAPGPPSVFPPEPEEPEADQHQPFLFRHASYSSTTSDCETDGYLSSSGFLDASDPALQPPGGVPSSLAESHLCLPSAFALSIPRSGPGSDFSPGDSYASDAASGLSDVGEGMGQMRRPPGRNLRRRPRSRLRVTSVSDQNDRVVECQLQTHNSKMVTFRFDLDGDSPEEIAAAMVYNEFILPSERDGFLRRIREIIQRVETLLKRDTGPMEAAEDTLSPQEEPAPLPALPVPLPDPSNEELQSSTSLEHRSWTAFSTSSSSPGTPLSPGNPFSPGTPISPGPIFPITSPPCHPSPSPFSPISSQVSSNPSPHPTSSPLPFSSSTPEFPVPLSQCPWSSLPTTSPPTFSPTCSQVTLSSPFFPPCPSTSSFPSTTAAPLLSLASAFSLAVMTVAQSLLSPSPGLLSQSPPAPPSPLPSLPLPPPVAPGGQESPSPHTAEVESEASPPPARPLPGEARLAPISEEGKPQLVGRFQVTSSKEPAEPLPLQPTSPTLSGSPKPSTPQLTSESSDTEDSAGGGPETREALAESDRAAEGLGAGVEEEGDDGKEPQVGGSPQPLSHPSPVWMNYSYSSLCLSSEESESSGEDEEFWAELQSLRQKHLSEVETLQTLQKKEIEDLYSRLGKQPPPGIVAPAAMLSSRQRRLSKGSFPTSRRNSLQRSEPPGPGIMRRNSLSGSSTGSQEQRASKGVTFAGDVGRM

[4] = target: Serine/threonine-protein kinase D3 (Homo sapiens) (UniProt O94806); assay: Binding affinity to wild-type human partial length PRKD3 (S543 to E863 residues) expressed in bacterial expression system assessed as residual binding level at 1 uM by Kinomescan method relative to control
[5] = target: Serine/threonine-protein kinase PLK3 (Homo sapiens) (UniProt Q9H4B4); assay: Binding affinity to wild-type human partial length PLK3 (A42 to L334 residues) expressed in mammalian expression system assessed as residual binding level at 1 uM by Kinomescan method relative to control
[6] = test system: Phosphatidylinositol 4,5-bisphosphate 3-kinase catalytic subunit alpha isoform (Homo sapiens), P42336 [M1043I]; assay: Binding affinity to human partial length PIK3CA M1043I mutant (R108 to N1068 residues) expressed in mammalian expression system assessed as residual binding level at 1 uM by Kinomescan method relative to control
[7] = target: Casein kinase I isoform alpha (Homo sapiens) (UniProt P48729); assay: Binding affinity to wild-type human partial length CSNK1A1 (M1 to L450 residues) expressed in mammalian expression system assessed as residual binding level at 1 uM by Kinomescan method relative to control
[8] = target: Serine/threonine-protein kinase SIK2 (Homo sapiens) (UniProt Q9H0K1); assay: Binding affinity to wild-type human full length SIK2 (M1 to N926 residues) expressed in bacterial expression system assessed as residual binding level at 1 uM by Kinomescan method relative to control
Summary of the method: (§1)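 Single-point kinome-wide KINOMEscan binding panel, test compound at 1 μM, run by the provider's standard protocol.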

[9] = target: Tyrosine-protein kinase ITK/TSK (Homo sapiens) (UniProt Q08881); assay: Binding affinity to wild-type human partial length ITK (R335 to L620 residues) expressed in bacterial expression system assessed as residual binding level at 1 uM by Kinomescan method relative to control
[10] = target: Mitogen-activated protein kinase kinase kinase 1 (Homo sapiens) (UniProt Q13233); assay: Binding affinity to wild-type human partial length MAP3K1 (L1202 to W1512 residues) expressed in mammalian expression system assessed as residual binding level at 1 uM by Kinomescan method relative to control
Sequence of Mitogen-activated protein kinase kinase kinase 1 (Homo sapiens) (Q13233 whole entry, the tested form may be a part): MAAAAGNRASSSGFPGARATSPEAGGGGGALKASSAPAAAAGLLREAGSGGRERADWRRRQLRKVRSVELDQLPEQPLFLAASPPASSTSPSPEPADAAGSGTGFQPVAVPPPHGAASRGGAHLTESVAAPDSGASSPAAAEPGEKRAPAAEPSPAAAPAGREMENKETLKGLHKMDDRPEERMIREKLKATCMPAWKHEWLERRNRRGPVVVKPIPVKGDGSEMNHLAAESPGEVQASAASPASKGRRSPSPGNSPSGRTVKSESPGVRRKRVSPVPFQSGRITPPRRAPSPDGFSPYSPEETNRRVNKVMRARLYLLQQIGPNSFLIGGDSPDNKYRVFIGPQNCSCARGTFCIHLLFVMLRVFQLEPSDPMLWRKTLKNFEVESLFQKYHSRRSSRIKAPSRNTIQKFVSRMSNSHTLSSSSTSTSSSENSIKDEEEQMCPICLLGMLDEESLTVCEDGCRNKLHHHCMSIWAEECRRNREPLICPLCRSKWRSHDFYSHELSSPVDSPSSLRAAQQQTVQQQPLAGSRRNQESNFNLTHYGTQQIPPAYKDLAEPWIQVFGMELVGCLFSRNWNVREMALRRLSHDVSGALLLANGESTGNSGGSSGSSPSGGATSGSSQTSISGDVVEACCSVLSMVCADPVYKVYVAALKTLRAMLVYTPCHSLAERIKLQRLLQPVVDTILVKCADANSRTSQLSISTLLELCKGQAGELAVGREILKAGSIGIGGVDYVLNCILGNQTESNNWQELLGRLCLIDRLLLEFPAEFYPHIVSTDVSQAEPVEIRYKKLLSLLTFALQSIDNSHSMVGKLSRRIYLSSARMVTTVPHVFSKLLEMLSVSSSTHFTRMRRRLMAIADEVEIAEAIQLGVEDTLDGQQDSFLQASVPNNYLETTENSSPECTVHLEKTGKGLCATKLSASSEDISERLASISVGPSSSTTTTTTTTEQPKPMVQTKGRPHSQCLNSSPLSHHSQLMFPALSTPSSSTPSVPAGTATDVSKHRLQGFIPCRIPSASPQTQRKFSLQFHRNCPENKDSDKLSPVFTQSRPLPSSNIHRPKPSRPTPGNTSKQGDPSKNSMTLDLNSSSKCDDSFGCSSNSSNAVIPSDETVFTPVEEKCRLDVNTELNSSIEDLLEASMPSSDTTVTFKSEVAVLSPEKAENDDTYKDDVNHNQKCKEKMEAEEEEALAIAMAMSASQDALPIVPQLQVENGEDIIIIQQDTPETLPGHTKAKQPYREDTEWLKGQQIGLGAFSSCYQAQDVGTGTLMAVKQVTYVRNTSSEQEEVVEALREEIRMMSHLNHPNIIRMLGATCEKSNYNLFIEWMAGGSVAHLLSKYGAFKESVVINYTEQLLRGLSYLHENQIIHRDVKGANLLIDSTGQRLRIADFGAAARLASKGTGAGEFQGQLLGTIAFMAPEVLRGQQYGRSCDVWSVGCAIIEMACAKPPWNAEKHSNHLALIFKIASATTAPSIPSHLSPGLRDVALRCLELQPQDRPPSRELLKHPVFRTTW

[11] = target: Bone morphogenetic protein receptor type-1B (Homo sapiens) (UniProt O00238); assay: Binding affinity to wild-type human partial length BMPR1B (D178 to L502 residues) expressed in mammalian expression system assessed as residual binding level at 1 uM by Kinomescan method relative to control
Sequence of Bone morphogenetic protein receptor type-1B (Homo sapiens) (O00238 whole entry, the tested form may be a part): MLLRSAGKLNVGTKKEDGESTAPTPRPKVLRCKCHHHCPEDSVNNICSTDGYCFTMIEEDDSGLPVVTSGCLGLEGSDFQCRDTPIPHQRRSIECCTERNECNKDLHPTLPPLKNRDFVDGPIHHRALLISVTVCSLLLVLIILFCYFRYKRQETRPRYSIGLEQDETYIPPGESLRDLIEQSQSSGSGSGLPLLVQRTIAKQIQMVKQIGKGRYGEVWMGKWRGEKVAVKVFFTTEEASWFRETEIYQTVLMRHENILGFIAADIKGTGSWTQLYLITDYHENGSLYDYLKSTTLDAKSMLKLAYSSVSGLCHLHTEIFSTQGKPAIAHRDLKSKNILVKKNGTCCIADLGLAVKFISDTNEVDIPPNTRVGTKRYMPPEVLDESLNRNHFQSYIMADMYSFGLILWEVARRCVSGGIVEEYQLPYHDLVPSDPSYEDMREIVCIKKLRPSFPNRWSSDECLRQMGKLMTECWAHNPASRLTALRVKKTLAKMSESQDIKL

[12] = target: Serine/threonine-protein kinase haspin (Homo sapiens) (UniProt Q8TF76); assay: Binding affinity to wild-type human partial length HASPIN (I452 to K798 residues) expressed in mammalian expression system assessed as residual binding level at 1 uM by Kinomescan method relative to control
[13] = target: Aurora kinase A (Homo sapiens) (UniProt O14965); assay: Binding affinity to wild-type human partial length AURKA (E122 to K401 residues) expressed in mammalian expression system assessed as residual binding level at 1 uM by Kinomescan method relative to control
[14] = target: Serine/threonine-protein kinase SBK1 (Homo sapiens) (UniProt Q52WX2); assay: Binding affinity to wild-type human partial length SBK1 (P23 to P348 residues) expressed in mammalian expression system assessed as residual binding level at 1 uM by Kinomescan method relative to control
Sequence of Serine/threonine-protein kinase SBK1 (Homo sapiens) (Q52WX2 whole entry, the tested form may be a part): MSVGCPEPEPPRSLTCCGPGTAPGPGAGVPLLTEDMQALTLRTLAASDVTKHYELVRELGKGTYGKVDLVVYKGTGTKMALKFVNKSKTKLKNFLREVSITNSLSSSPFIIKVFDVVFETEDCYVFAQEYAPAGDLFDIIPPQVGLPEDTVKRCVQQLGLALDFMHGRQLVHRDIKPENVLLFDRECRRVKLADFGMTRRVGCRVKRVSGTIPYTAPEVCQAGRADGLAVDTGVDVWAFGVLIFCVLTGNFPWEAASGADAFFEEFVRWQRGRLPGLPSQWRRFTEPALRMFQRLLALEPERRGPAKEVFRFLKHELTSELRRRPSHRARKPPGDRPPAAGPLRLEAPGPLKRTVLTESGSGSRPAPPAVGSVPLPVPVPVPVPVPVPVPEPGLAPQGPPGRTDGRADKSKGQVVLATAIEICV

[15] = target: Mitogen-activated protein kinase 14 (Homo sapiens) (UniProt Q16539); assay: Binding affinity to wild-type human full length p38-alpha (M1 to S360 residues) expressed in bacterial expression system assessed as residual binding level at 1 uM by Kinomescan method relative to control
[16] = target: SRSF protein kinase 1 (Homo sapiens) (UniProt Q96SB4); assay: Binding affinity to wild-type human full length SRPK1 (M1 to S655 residues) expressed in bacterial expression system assessed as residual binding level at 1 uM by Kinomescan method relative to control; summary of the method: as §1
[17] = target: Serine/threonine-protein kinase Sgk3 (Homo sapiens) (UniProt Q96BR1); assay: Binding affinity to wild-type human partial length SGK3 (M119 to L496 residues) expressed in mammalian expression system assessed as residual binding level at 1 uM by Kinomescan method relative to control
[18] = target: Aurora kinase C (Homo sapiens) (UniProt Q9UQB9); assay: Binding affinity to wild-type human full length AURKC (M1 to S275 residues) expressed in bacterial expression system assessed as residual binding level at 1 uM by Kinomescan method relative to control
Sequence of Aurora kinase C (Homo sapiens) (Q9UQB9 whole entry, the tested form may be a part): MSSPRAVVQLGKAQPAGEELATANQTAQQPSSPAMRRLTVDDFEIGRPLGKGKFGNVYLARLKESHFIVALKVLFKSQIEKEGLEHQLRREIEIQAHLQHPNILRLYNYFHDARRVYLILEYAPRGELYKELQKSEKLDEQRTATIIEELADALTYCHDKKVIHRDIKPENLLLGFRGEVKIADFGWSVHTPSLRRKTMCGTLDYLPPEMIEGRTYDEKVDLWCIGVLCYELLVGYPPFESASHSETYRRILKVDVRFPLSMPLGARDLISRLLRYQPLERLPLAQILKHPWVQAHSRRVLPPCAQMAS

[19] = target: Dual specificity mitogen-activated protein kinase kinase 4 (Homo sapiens) (UniProt P45985); assay: Binding affinity to wild-type human partial length MEK4 (S84 to D399 residues) expressed in mammalian expression system assessed as residual binding level at 1 uM by Kinomescan method relative to control
[20] = target: Serine/threonine-protein kinase Nek4 (Homo sapiens) (UniProt P51957); assay: Binding affinity to wild-type human full length NEK4 (M1 to F841 residues) expressed in mammalian expression system assessed as residual binding level at 1 uM by Kinomescan method relative to control; summary of the method: as §1
[21] = target: 3-phosphoinositide-dependent protein kinase 1 (Homo sapiens) (UniProt O15530); assay: Binding affinity to wild-type human full length PDPK1 (M1 to Q556 residues) expressed in bacterial expression system assessed as residual binding level at 1 uM by Kinomescan method relative to control; summary of the method: as §1
[22] = target: Casein kinase I isoform delta (Homo sapiens) (UniProt P48730); assay: Binding affinity to wild-type human full length CSNK1D (M1 to K409 residues) expressed in bacterial expression system assessed as residual binding level at 1 uM by Kinomescan method relative to control
Sequence of Casein kinase I isoform delta (Homo sapiens) (P48730 whole entry, looked up, the tested form may be a part, canonical isoform): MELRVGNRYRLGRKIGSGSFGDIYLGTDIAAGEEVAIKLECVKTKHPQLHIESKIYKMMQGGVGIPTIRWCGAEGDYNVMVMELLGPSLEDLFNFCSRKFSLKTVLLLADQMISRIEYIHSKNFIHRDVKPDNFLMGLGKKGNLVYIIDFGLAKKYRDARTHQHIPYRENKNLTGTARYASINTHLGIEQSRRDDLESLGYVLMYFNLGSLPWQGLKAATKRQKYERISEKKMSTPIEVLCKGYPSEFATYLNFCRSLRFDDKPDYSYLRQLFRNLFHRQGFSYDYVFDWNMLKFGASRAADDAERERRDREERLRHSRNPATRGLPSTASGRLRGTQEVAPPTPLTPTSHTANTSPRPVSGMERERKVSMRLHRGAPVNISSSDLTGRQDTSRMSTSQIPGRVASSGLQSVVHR

[23] = target: LIM domain kinase 1 (Homo sapiens) (UniProt P53667); assay: Binding affinity to wild-type human full length LIMK1 (M1 to D647 residues) expressed in bacterial expression system assessed as residual binding level at 1 uM by Kinomescan method relative to control; summary of the method: as §1
Sequence of LIM domain kinase 1 (Homo sapiens) (P53667 whole entry, looked up, the tested form may be a part): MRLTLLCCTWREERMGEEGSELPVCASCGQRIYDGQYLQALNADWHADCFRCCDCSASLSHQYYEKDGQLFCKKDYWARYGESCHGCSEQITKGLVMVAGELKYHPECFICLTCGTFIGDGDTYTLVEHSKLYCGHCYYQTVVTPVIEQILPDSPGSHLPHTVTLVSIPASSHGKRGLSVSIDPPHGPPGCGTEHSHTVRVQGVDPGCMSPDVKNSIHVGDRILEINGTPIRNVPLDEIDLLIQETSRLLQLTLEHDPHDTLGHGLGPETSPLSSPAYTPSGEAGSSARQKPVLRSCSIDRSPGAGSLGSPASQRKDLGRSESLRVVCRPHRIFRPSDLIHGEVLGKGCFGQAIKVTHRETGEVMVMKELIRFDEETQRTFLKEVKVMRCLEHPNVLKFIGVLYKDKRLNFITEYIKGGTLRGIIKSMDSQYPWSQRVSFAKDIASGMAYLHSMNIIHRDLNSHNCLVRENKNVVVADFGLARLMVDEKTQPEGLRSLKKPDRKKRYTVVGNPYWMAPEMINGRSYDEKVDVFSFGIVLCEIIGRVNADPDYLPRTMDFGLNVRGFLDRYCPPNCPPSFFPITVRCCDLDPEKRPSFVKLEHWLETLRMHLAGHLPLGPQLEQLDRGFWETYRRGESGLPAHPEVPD

[24] = target: Ephrin type-B receptor 6 (Homo sapiens) (UniProt O15197); assay: Binding affinity to wild-type human partial length EPHB6 (Q634 to P948 residues) expressed in mammalian expression system assessed as residual binding level at 1 uM by Kinomescan method relative to control

C=CC(=O)Nc1cc(Nc2ncc(Cl)c(Nc3ccccc3S(=O)(=O)C(C)C)n2)c(OC)cc1N(C)CCN(C)C
Activity [1]: 91%
Activity [2]: 73%
Activity [3]: 94%
Activity [4]: 0%
Activity [5]: 60%
Activity [6]: 84%
Activity [7]: 74%
Activity [8]: 38%
Activity [9]: 0.1%
Activity [10]: 84%
Activity [11]: 0%
Activity [12]: 100%
Activity [13]: 4.2%
Activity [14]: 1.9%
Activity [15]: 92%
Activity [16]: 28%
Activity [17]: 53%
Activity [18]: 8.2%
Activity [19]: 100%
Activity [20]: 100%
Activity [21]: 94%
Activity [22]: 82%
Activity [23]: 87%
Activity [24]: 15%
